Screening results deposited in PubChem by several laboratories.
PostGolgi yeast: growth inhibition of a yeast mutant, post-Golgi transport screen. post-Golgi transport phenotypic cell assay. hit rate 0.9% among 98,000. inhibition, % at 10 µM;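 note: yeast cells grown in 1536-well plates; yeast grown about 18 h at 30C before absorbance read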
PostGolgi ctrl: inhibits growth of the yeast control strain; inhibition, % at 10 µM; hit rate 5% among 98,000; efflux-deficient yeast background strain, growth absorbance A615, 16 h
Ecoli WT expand: E. coli BW25113 growth inhibition, expanded screen; OD600 absorbance; growth inhibition, % at 100 µM; hit rate 0.15% among 98,000;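 active = growth inhibition above about 50% at one test dose, limit read from the data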;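 note: growth measured after 20 h incubation at 37 °C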
EphB4 ephrin blk: blocks human EphB4 binding to ephrin-B2; P54760; EphB4 LBD / TNYL-RAW-Alexa532 peptide, fluorescence polarization; inhibition, % at 7 µM; hit rate 0.15% among 97,000;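 active = inhibition above the screen-wide mean inhibition plus 3 SD, cut at about 15% in these data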;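 note: 0% = DMSO wells and 100% = excess unlabeled TNYL-RAW peptide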
Target sequence (P54760 whole entry, looked up, the tested form may be a part): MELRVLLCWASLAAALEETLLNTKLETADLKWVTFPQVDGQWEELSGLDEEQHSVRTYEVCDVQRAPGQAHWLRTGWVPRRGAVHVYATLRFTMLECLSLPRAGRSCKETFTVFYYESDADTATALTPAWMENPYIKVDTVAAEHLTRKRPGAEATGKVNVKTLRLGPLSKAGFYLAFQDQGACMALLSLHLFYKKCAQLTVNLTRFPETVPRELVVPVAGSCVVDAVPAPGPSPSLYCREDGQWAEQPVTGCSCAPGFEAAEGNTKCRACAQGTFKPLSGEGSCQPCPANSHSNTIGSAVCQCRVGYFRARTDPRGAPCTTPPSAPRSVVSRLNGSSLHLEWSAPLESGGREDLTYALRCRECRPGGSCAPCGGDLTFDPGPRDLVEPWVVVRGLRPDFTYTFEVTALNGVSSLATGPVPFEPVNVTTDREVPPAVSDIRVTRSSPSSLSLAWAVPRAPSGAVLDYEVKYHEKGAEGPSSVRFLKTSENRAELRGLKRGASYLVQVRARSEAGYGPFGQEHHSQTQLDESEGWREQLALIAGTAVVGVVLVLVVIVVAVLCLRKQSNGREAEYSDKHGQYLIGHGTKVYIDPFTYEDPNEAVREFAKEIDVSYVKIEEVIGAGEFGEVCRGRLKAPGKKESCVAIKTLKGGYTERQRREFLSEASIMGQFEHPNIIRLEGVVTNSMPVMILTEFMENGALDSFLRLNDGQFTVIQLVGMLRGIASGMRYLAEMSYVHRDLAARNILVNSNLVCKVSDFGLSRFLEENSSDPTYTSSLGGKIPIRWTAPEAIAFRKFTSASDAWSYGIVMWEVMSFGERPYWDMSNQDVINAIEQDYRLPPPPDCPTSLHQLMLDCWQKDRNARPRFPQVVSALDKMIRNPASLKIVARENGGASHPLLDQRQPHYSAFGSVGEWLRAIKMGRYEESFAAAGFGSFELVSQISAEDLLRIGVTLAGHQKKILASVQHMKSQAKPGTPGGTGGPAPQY
tolC growth inh: E. coli tolC mutant growth inhibition | E. coli BW25113 tolC mutant growth, OD615 | growth inhibition, % at 10 µM (by protocol) | hit rate 2.2% among 65,000 | AID 573;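 active = growth inhibition at or above a cutoff equal to the mean over every tested compound plus 3 SD, cut at about 60% in these data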;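 note: growth measured after 20 h incubation at 37 °C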
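Material: E. coli BW25113 ΔtolC::kan, tolC deletion mutant strain. Measure: percent growth inhibition. Schedule: 37 °C, 20 h exposure. Doses: single-point testing at 10 µM. Signal: A615 absorbance measurement. Buffer or medium: kanamycin-containing LB broth (50 µg/mL).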
Active calls of the source: *; . = not tested or not shown. Sampled rows, rich in hits. Any-hit rate of the full collection: about 6%. Cut-off read from the data, not from the text of the source, unless noted: active = inhibition above about 30%; inactive = the rest.

SMILES	PostGolgi yeast	PostGolgi ctrl	Ecoli WT expand	EphB4 ephrin blk	tolC growth inh
CCc1ccc2oc(-c3cc(N)ccc3Cl)nc2c1	1	35*	-1	.	60
Cc1nnsc1NC(=O)OCc1ccc(C(C)(C)C)cc1	0	15	-1	0	.
O=C(NCc1ccco1)c1cnn2c1NC(c1ccc(Br)cc1)CC2C(F)(F)F (centres undefined)	-3	38*	3	-2	68*
NC(=S)N/N=C/c1ccc(-c2cc(Cl)cc(Cl)c2)o1	30	68*	5	7	.
Cc1cc(Cl)ccc1OCCCC(=O)N1CCCCC1	-7	13	-5	4	.
COc1ccc2cc3cc(C(=O)NCCN4CCc5ccccc5C4)oc3nc2c1	6	66*	7	1	55
Cc1ccc(C2C(C=Nc3c(C)n(C)n(-c4ccccc4)c3=O)=C(c3ccccc3)Oc3ccccc32)cc1 (centres undefined)	-10	7	-24	3	.
CCNC(=O)n1nccc1C(C)Oc1ccc(Cl)cc1 (centres undefined)	3	7	6	0	.
CCN(CC)S(=O)(=O)c1ccc(NC(=O)CC(NC(C)=O)c2ccccc2)cc1 (centres undefined)	-7	40*	0	-3	.
O=C(Cn1c(C(=O)N2CCN(C3CCCCC3)CC2)cc2sccc21)c1ccccc1	5	31*	1	-3	20
C=CCc1c(C)nc(C)nc1N/N=C/c1ccc(F)cc1	-2	-5	-5	0	.
COc1ccc(-c2nnc(NC(=O)C(C)C)o2)cc1	-7	-2	-1	1	-3
CCCCOc1ccc(OCCCN2CCOCC2)cc1	.	.	.	.	11
O=[N+]([O-])c1ccc2nc(/C=C/c3ccc(Cl)cc3)[nH]c2c1	47*	75*	14	4	.
O=C1C=C(Nc2ccc(Cl)cc2)CC(c2ccc(Cl)cc2)C1 (centres undefined)	8	52*	-5	-7	.
CC(=O)Nc1ccc(OCC(O)CN2CCN(Cc3ccccc3)CC2)cc1 (centres undefined)	-1	4	5	8	-11
COc1ccc(C2=NCC(CSc3nnc(-c4ccc5c(c4)OCO5)o3)S2)cc1 (centres undefined)	6	37*	-14	12	21
Cc1cc(=O)[nH]c(SCC(=O)O)c1C#N	11	27	-8	-1	.
Cc1ccc(NC2SC(=O)N(CC(=O)O)C2=O)cc1 (centres undefined)	4	2	6	-4	.
Cc1nc2ccccc2cc1OCc1ccc(Cl)cc1	2	36*	-1	0	.
CC(C)=CC(=O)OCC(=O)Nc1nc(C)c(Cl)cc1Cl	-1	-4	-3	.	-4
CCCC(=O)Nc1cc(=O)n(C)c(=O)n1C	16	14	1	-12	-13
CCC(=O)N1CCc2cc(Br)cc(S(=O)(=O)N3CCN(c4ccccn4)CC3)c21	.	.	.	.	5
O=C(/C(=C/c1ccc(Cl)cc1)c1nc2ccccc2[nH]1)c1ccccc1	62*	102*	2	2	.
COc1ccc(N(CC(=O)Nc2ccc(C)cn2)S(=O)(=O)c2c(C)noc2C)cc1	-6	8	-7	5	1
SMILES	PostGolgi yeast	PostGolgi ctrl	Ecoli WT expand	EphB4 ephrin blk	tolC growth inh
O=C(c1ccc(COc2ccc(Cl)cc2)o1)N1CCN(Cc2ccc3c(c2)OCO3)CC1	.	52*	-19	-6	96*
O=C(Nc1nc2ccccc2s1)C1CCCN1S(=O)(=O)c1ccc(Cl)cc1 (centres undefined)	0	68*	-7	-6	86*
O=Cc1cn(CC(=O)N2CCOCC2)c2ccccc12	.	.	.	-4	.
CCN(CC)Cc1nc2c(c(=O)[nH]1)C1(CCCC1)Cc1ccccc1-2	-2	15	14	3	.
On1onc2c3cc(-c4ccccc4)nc3ccc21	96*	94*	42	4	98*
Cc1ccc(N2CCN(CC(=O)Nc3c(C(=O)C4CC4)oc4ccccc34)CC2)cc1	6	-11	4	3	.
Cc1ccc(S(=O)(=O)c2ccc(Oc3cccc(C)c3)cc2)cc1	-4	8	-2	6	.
CC(OC(=O)c1cccnc1SCc1cc(=O)n2ccccc2n1)c1ccccn1 (centres undefined)	-5	10	4	-1	.
O=C1C(Cl)=C(NCCc2ccccc2)C(=O)N1CCc1ccccc1	-12	11	-3	2	.
COc1ccc2nc(NC(=O)CSc3nnnn3C3CCCCC3)sc2c1	21	45*	7	-13	69*
CCOC(=O)c1c(C)sc2c1N(C(=O)CCl)c1cc(Cl)ccc1S2	9	78*	-9	-2	.
CCOC(=O)c1c(OCC)[nH]c2ccc(O)cc12	2	-1	7	3	.
Oc1ccc2ccccc2c1/C=N/c1nc2c(s1)CCCC2	-2	2	13	6	.
CCCc1cc(Nc2ccccc2OCC)n2ncnc2n1	0	4	8	6	.
CCc1cc(-c2n[nH]c(C)c2Oc2ccc(C(C)C)cc2)c(O)cc1O	-6	87*	17	3	.
O=C(CSc1nnc(CNc2ccccc2)o1)N1CCCc2ccccc21	9	-5	-1	-7	19
Cc1ccccc1OCc1nnc2c3cnn(C)c3ncn12	-9	34*	3	.	-5
O=C(Nc1ccccc1)c1ccccc1O	0	12	32	-11	10
Cc1ccc(-c2nnc3n2CCCCC3)cc1	2	13	5	3	.
c1ccc(-c2nc3nc4ccccc4nc3n2Cc2ccco2)cc1	-10	32*	-4	-7	27
CC1(C)C(=O)OC(c2cccs2)C(C)(C)C1=O (centres undefined)	6	-4	7	3	-9
Cn1cccc1Cc1nnc(SCC(=O)Nc2ccc(F)cc2F)n1-c1ccc(F)cc1	4	14	4	-4	14
COc1cc(/C=c2\sc3n(c2=O)CCCN=3)ccc1O	-8	8	-4	4	.
CCC(Oc1ccccc1)C(=O)Nc1ccc(S(=O)(=O)Nc2cnc3ccccc3n2)cc1 (centres undefined)	0	12	8	-5	.
O=C(c1cccc(COc2ccc(Cl)cc2Cl)c1)N1CCN(c2ccccn2)CC1	4	68*	-37	2	86*
c1ccc(Nc2nc(-c3cccs3)cs2)nc1	-8	31*	4	2	100*
O=C(/C=C/c1ccc(Cl)cc1)NCCN1CCOCC1	3	11	1	-15	.
COc1ccccc1C1CC(c2ccc(Cl)cc2)Nc2ncnn21 (centres undefined)	4	3	10	0	60*
Cc1cc2nc(SCC(=O)N(C)C)c3c(c2cc1C)CCCC3	0	31*	7	4	.
COc1ccc(-n2c(SCC(=O)Nc3ccccc3)nc3c(c2=O)SCC3)cc1	-3	40*	-7	1	14
